Measured values pooled from the literature.
Compare with care: the assays were run in different laboratories.
Target: Serine/threonine-protein kinase Nek11 (NEK11, Homo sapiens, UniProt Q8NG66)
Residues used in one study (Q8NG66 1-645): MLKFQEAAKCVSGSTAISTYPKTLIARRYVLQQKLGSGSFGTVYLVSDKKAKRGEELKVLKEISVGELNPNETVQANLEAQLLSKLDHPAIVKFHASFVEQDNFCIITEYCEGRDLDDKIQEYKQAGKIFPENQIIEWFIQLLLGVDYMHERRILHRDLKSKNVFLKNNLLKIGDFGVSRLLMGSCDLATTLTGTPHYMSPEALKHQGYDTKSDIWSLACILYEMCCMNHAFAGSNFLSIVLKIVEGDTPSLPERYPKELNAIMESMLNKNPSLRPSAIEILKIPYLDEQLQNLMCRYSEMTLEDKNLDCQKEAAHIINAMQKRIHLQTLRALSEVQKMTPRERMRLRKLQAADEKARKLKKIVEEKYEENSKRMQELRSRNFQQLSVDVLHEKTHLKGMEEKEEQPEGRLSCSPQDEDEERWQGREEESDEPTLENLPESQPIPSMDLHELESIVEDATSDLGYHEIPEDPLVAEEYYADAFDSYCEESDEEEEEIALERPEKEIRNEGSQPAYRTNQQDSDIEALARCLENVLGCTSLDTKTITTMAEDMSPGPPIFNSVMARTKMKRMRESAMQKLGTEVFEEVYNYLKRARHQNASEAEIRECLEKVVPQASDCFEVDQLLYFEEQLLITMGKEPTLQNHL

| SMILES | assay | setting | quantity | result |
| --- | --- | --- | --- | --- |
| Cc1ccc(NC(=O)c2ccc(C)c(C(F)(F)F)c2)cc1C#Cc1nn(C2CCC(O)CC2)c2ncnc(N)c12 (centres unmarked) | cell-free assay | 10 µM | remaining signal | 50% |
| C#Cc1cccc(Nc2ncnc3cc(OCCOC)c(OCCOC)cc23)c1 | cell-free assay | 0.5 µM | remaining signal | 114% |
| O=C(Nc1cnn(-c2csc(C(=O)NC3COC3)c2)c1)Nc1ccccc1Cl | enzyme activity, inhibitor | 5 µM | remaining activity | 145% |
| CC(C)(O)[C@H]1CC[C@H](Nc2ccc3ncc(-c4cccc(C(F)(F)F)c4)n3n2)CC1 | enzyme activity, inhibitor | 1 µM | remaining activity | 120% |
| C[C@H](c1ccc(F)cc1)N(Cc1cccc(C(=O)O)c1)C(=O)c1cnc2ccccc2c1 | cell-free assay, competition with immobilised ligand | 1 µM | remaining binding | 82% |
| COc1cc2ncnc(Nc3ccc(F)c(Cl)c3)c2cc1OCCCN1CCOCC1 | cell-free assay | 0.5 µM | remaining signal | 109% |
| Cc1c(NC(=O)c2cc(C(N)=O)nc3cc(F)ccc23)c(C(F)(F)F)nn1Cc1ccc(C#N)cc1 | cell-free assay, competition with immobilised ligand | 1 µM | remaining binding | 100% |
| Clc1ccc(Nc2nnc(Cc3ccncc3)c3ccccc23)cc1 | cell-free assay | 0.5 µM | remaining signal | 87% |
| Cc1ccc(Nc2nccc(N(C)c3ccc4c(C)n(C)nc4c3)n2)cc1S(N)(=O)=O | enzyme activity, inhibitor | 0.3 µM | inhibition | -9% |
| C[C@H](c1cccc(C#N)c1)n1cc(Cl)cc(C(N)=O)c1=N | cell-free assay, competition with immobilised ligand | 1 µM | remaining binding | 100% |
| CC(C)(C)c1nc2c(s1)c1nc(N)ncc1c1ccc(NS(=O)(=O)c3c(F)cccc3F)c(F)c12 | enzyme activity, inhibitor, radiometric | 1 µM | remaining activity | 60% |
| CCC(=O)N[C@H]1CC[C@@H](C(=O)N(C)c2ccc(-c3nc4ccccc4o3)cc2)C1 | cell-free assay, competition with immobilised ligand | 1 µM | remaining binding | 86% |
| Cc1cnc(NC2CCOCC2)nc1-n1cnc(C(=O)NC(CN)c2cc(F)cc(Cl)c2)c1 (centres unmarked) | enzyme activity, inhibitor, radiometric | 1 µM | remaining activity | 81% |
| CNC(=O)c1cc(Oc2ccc(NC(=O)Nc3ccc(Cl)c(C(F)(F)F)c3)cc2)ccn1 | enzyme activity, inhibitor | 10 µM | inhibition | 28% |
| O=C1NC(=O)c2cc(Nc3ccc(F)cc3)c(Nc3ccc(F)cc3)cc21 | cell-free assay | 0.5 µM | remaining signal | 103% |
| Cc1ccc(C(=O)Nc2ccc(CN3CCN(C)CC3)c(C(F)(F)F)c2)cc1C#Cc1cnc2cccnn12 | enzyme activity, inhibitor | 23.5 nM | remaining activity | 83% |
| COc1cc(-c2cn(C3CCc4c(F)cccc4N(CC(F)(F)F)C3=O)nn2)ccc1-n1cnc(C)c1 (centres unmarked) | cell-free assay, competition with immobilised ligand | 1 µM | remaining binding | 100% |
| Cc1cc(NC(=O)c2cccc3cc(-c4cccc5[nH]nc(N)c45)ccc23)ccc1F | enzyme activity, inhibitor | 0.1 µM | activity vs control | 91% |
| NS(=O)(=O)c1cc(NC(=O)C2(c3ccccc3Cl)CC2)ccc1Oc1cccc(Cl)c1 | cell-free assay, competition with immobilised ligand | 1 µM | remaining binding | 100% |
| CCN(CC)CCNC(=O)c1c(C)[nH]c(/C=C2\C(=O)Nc3ccc(F)cc32)c1C | enzyme activity, inhibitor | 10 µM | inhibition | 46% |
